Reference: ChEMBL document CHEMBL4251712, “Mbandakamine-Type Naphthylisoquinoline Dimers and Related Alkaloids from the Central African Liana Ancistrocladus ealaensis with Antiparasitic and Antileukemic Activities” (J Nat Prod, 2018)
Active and inactive are the calls of the source. No cut-off for these calls is given here.

Assays:
[1] = test system: Plasmodium falciparum; test: Antiplasmodial activity against chloroquine-sensitive Plasmodium falciparum NF54 assessed as reduction in [3H]-hypoxanthine incorporation pretreated for 48 hrs followed by [3H]-hypoxanthine addition measured after 24 hrs by liquid scintillation counting method; format: functional, organism-based
[2] = test system: Plasmodium falciparum; test: Antiplasmodial activity against chloroquine and pyrimethamine-resistant Plasmodium falciparum K1 assessed as reduction in [3H]-hypoxanthine incorporation pretreated for 48 hrs followed by [3H]-hypoxanthine addition measured after 24 hrs by liquid scintillation counting method; format: functional, organism-based
Summary of the method: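 IC50 against the K1 strain taken as the mean of two independent assays, with individual values differing by a factor of less than 2.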

[3] = test system: Trypanosoma cruzi; test: […] activity against Trypanosoma cruzi Tulahuen C4 infected in rat L6 cells after 96 hrs by CPRG/Nonidet reagent based photometric analysis; format: functional, organism-based; conditions: for IC50: Tulahuen C4, L6, 96 h
Summary of the method: (§1)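 IC50 values are means of two independent assays, individual values differing by less than a factor of 2.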

[4] = test system: Trypanosoma brucei rhodesiense; test: […] activity against Trypanosoma brucei rhodesiense STIB 900 trypomastigote after 72 hrs by Alamar blue assay; format: functional, organism-based; conditions: for IC50: STIB 900, 72 h; summary of the method: as §1
[5] = test system: Leishmania donovani; test: […] activity against Leishmania donovani MHOM-ET-67/L82 axenic amastigotes after 72 hrs by Alamar blue assay; format: functional, organism-based; conditions: for IC50: MHOM-ET-67/L82, 72 h; summary of the method: as §1
[6] = test system: L6; test: Cytotoxicity against rat L6 cells after 72 hrs by Alamar blue assay; format: cell-based; conditions: L6, 72 h; summary of the method: as §1
[7] = Selectivity index, ratio of IC50 for rat L6 cells to IC50 for chloroquine-sensitive Plasmodium falciparum NF54; format: toxicity; conditions: read-out: Ratio IC50
Summary of the method: (§2)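 Selectivity index is the L6-cell IC50 divided by the P. falciparum IC50 for the matching strain (K1 or NF54). Each IC50 is the mean of two independent assays, with individual values differing by a factor of less than 2.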

[8] = Selectivity index, ratio of IC50 for rat L6 cells to IC50 for chloroquine and pyrimethamine-resistant Plasmodium falciparum K1; format: toxicity; conditions: read-out: Ratio IC50; summary of the method: as §2
[9] = test system: CCRF-CEM; test: Antileukemic activity against human CCRF-CEM cells after 24 to 48 hrs by resazurin dye based fluorescence assay; format: functional, cell-based
Summary of the method: (§3)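 Leukemia cells treated with compounds across 0.001 to 100 μM, doxorubicin as reference drug; viability read by resazurin assay. Values are means with standard deviation of three independent experiments, each with six parallel measurements.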

[10] = test system: ADR5000 cell line; test: Antileukemic activity against human CEM/ADR5000 cells after 24 to 48 hrs by resazurin dye based fluorescence assay; format: functional, cell-based; summary of the method: as §3
[11] = Resistance index, ratio of IC50 for human CEM/ADR5000 cells to IC50 for human CCRF-CEM cells; format: functional
Summary of the method: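 Degree of resistance calculated as IC50 for CEM/ADR5000 divided by IC50 for CCRF-CEM; IC50s from resazurin viability assay after treatment at 0.001 to 100 μM, three independent experiments of six parallels each.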

[12] = test system: CCRF-CEM; test: Antileukemic activity against human CCRF-CEM cells assessed as reduction in cell viability at 0.001 to 100 uM after 24 to 48 hrs by resazurin dye based fluorescence assay relative to control
[13] = test system: ADR5000 cell line; test: Antileukemic activity against human CEM/ADR5000 cells assessed as reduction in cell viability at 0.001 to 100 uM after 24 to 48 hrs by resazurin dye based fluorescence assay relative to control
[14] = test system: Plasmodium falciparum; test: Antiplasmodial activity against Plasmodium falciparum NF54; format: functional, organism-based; summary of the method: as §1

Row | Structure (SMILES) | IC50 [1] [µM] | IC50 [2] [µM] | IC50 [3] [µM] | IC50 [4] [µM] | IC50 [5] [µM] | IC50 [6] [µM] | selectivity ratio [7] | selectivity ratio [8] | Activity [1] | Activity [2] | Activity [3] | Activity [4] | Activity [5] | further results
1 | COc1cc(O)c(-c2cc(-c3c(C)cc(O)c4c(OC)ccc(-c5c(O)cc(OC)c6c5C[C@@H](C)N[C@@H]6C)c34)c(O)c3c(OC)cc(C)cc23)c2c1[C@H](C)N[C@H](C)C2 | 0.047 | 0.064 | 41.8 | 1.8 | > 100 | 15.9 | 339 | 249 | – | – | – | – | – | IC50 [9]: 1.5 µM; IC50 [10]: 27.7 µM; Ratio IC50 [11]: 18.5
2 | COc1cc(O)cc2c1C(C)=N[C@@H](C)C2 | – | – | – | – | – | – | – | – | inactive | inactive | inactive | inactive | inactive | –
3 | COc1cc(OC)c(-c2ccc(O)c3c(OC)cc(C)cc23)c2c1C(C)=N[C@@H](C)C2 | 2.69 | 1.06 | 43.4 | 1.46 | 13.4 | 101 | 37.5 | 95.3 | – | – | – | – | – | Activity [12]: <20%; Activity [13]: <20%
4 | COc1cc(O)c2c(c1)C[C@H](C)N[C@H]2C | – | – | – | – | – | – | – | – | inactive | inactive | inactive | inactive | inactive | –
5 | COc1cc(C)cc2c(-c3c(O)cc(O)c4c3C[C@@H](C)N[C@@H]4C)ccc(O)c12 [KORUPENSAMINE A] | – | – | – | – | – | – | – | – | – | – | – | – | – | IC50 [14]: 0.82 µM
6 | COc1cc(O)c(-c2ccc(OC)c3c(O)cc(C)c(-c4cc(-c5c(O)cc(OC)c6c5C[C@@H](C)N[C@H]6C)c5cc(C)cc(OC)c5c4O)c23)c2c1C(C)=N[C@H](C)C2 | 0.337 | 0.126 | – | 4.1 | > 100 | 8.87 | 26.3 | 70.4 | – | – | – | – | – | IC50 [9]: 2.96 µM; IC50 [10]: 19 µM; Ratio IC50 [11]: 6.4
7 | COc1cc(OC)c2c(c1-c1ccc(O)c3c(OC)cc(C)cc13)C[C@H](C)N[C@H]2C [ANCISTROEALAINE B] | 1.74 | 0.76 | 32.5 | 3.85 | 37.9 | 77.8 | 44.7 | 102 | – | – | – | – | – | –
8 | COc1cc(O)c2c(c1)C[C@H](C)N=C2C | – | – | – | – | – | – | – | – | inactive | inactive | inactive | inactive | inactive | –
9 | COc1cc(C)cc2c(-c3c(O)cc(O)c4c3C[C@@H](C)N[C@H]4C)ccc(O)c12 | 9.94 | 12.9 | 237 | 15.3 | 26.4 | 79.1 | 7.95 | 6.13 | – | – | – | – | – | –
10 | COc1cc(O)c(-c2cc(-c3c(C)cc(O)c4c(OC)ccc(-c5c(O)cc(OC)c6c5C[C@@H](C)N[C@@H]6C)c34)c(O)c3c(OC)cc(C)cc23)c2c1[C@@H](C)N[C@H](C)C2 | 0.13 | – | – | – | – | – | – | – | – | – | – | – | – | IC50 [9]: 7.4 µM; IC50 [10]: 23.9 µM; Ratio IC50 [11]: 3.2
11 | COc1cc([C@@H]2c3cc4c(cc3[C@H](O)[C@H]3COC(=O)[C@H]23)OCO4)cc(OC)c1OC [PODOFILOX] | – | – | – | – | – | 0.041 | – | – | – | – | – | – | – | –
12 | O=C(Cn1ccnc1[N+](=O)[O-])NCc1ccccc1 [BENZNIDAZOLE] | – | – | 3.56 | – | – | – | – | – | – | – | – | – | – | –
13 | COc1cc(O)c2c(c1)C[C@H](C)N[C@@H]2C | – | – | – | – | – | – | – | – | inactive | inactive | inactive | inactive | inactive | –
